Activity calls are given as the source filed them. No cut-off for these calls is given here.

One molecule from ChEMBL document CHEMBL4725346, “Syntheses and Evaluation of New Bisacridine Derivatives for Dual Binding of G-Quadruplex and i-Motif in Regulating Oncogene c-myc Expression” (J Med Chem, 2020) can be followed below.

Series [1] is described as follows: Stabilization of c-myc promoter i-motif DNA Py33 (unknown origin) assessed as reduction in appearance of random coil confirmation at pH 5.5 by CD spectroscopy. The method in brief:
(§1)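 Py33 at 1 µM in 1× BPES pH 5.5 (pH 6.8 random-coil reference), with or without ligand. Annealed at 95 °C for 5 min, cooled, kept at 4 °C overnight. CD spectra in a 4 mm cuvette over 230–350 nm, three scans averaged, buffer-corrected; peaks followed at 288 and 260 nm.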

Series [2] in a line: Stabilization of 5'-FAM/3'-TAMRA labeled hairpin DNA F10T (unknown origin) assessed as change in melting temperature at 1 uM by FRET assay (reference value: 59.1 degreeC).
Series [3] can be described thus: Stabilization of c-myc promoter i-motif DNA Py33 (unknown origin) assessed as effect on melting temperature at 5 uM by CD spectroscopy. The method in brief: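 CD melting: Py33 at 1 µM in 1× BPES pH 6.4, with or without ligand. Annealed at 95 °C for 5 min, slowly cooled, then heated at 1 °C/min while monitoring 260 nm. Tm obtained by curve fitting.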
Series [4] addresses dsDNA. The series is described as follows: Binding affinity to 5'-biotin labeled duplex DNA (unknown origin) by surface plasmon resonance method. The format is nucleic-acid assay. The method in brief:
(§2)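 SPR: 5'-biotin DNA diluted to 1 μM and captured (1000 RU) on a sensor chip, with a blank cell as reference. Running buffers: Py33 in 20 mM MES pH 5.8, 100 mM KCl, 0.05% Tween-20; Pu27 and duplex in 50 mM Tris-HCl pH 7.4, 100 mM KCl. Six ligand concentrations serially diluted from DMSO stock. Association 260 s, dissociation 300 s at 25 °C; NaOH regeneration; blank sensorgrams subtracted.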
A general note: Surface plasmon resonance follows binding to a sensor surface in real time, without labels.

Series [5] is described as follows: Binding affinity to 5'-biotin labeled c-myc promoter i-motif DNA Py33 (unknown origin) by surface plasmon resonance method. The method in brief: as §2
Series [6] concerns Quadruplex DNA. The series is described as follows: Stabilization of c-myc promoter G-quadruplex DNA Pu27 (unknown origin) assessed as effect on melting temperature at 5 uM by CD spectroscopy. Type of series: nucleic-acid assay. The method in brief: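 CD melting: Pu27 diluted to 1 µM in 10 mM Tris-HCl, 5 mM KCl, pH 7.4, with or without ligand. Annealed at 95 °C for 5 min, slowly cooled, then heated at 1 °C/min while monitoring 260 nm. Tm obtained by curve fitting.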

Series [7] in a line: Stabilization of c-myc promoter i-motif DNA Py33 (unknown origin) assessed as decrease in positive peak intensity at pH 5.5 measured at 288 nanometer by CD spectroscopy. The method in brief: as §1
The nature of series [8]: Stabilization of c-myc promoter i-motif DNA Py33 (unknown origin) assessed as decrease in negative peak intensity at pH 5.5 measured at 260 nanometer by CD spectroscopy. The method in brief:
as §1

Series [9] has as its system Quadruplex DNA. Nature of the series: Stabilization of 5'-FAM/3'-TAMRA labeled c-myc promoter G-quadruplex DNA FPu22T (unknown origin) assessed as change in melting temperature at 1 uM by FRET assay (reference value: 66.5 degreeC). The format is nucleic-acid assay. The method in brief:
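FRET melting of dual FAM/TAMRA-labelled FPu22T annealed in 10 mM Tris-HCl pH 7.4 with KCl. Final 0.2 µM DNA with or without ligand. Excitation 470 nm, emission 530 nm, read every 1 °C over 37–99 °C on a real-time PCR cycler. ΔTm = Tm(DNA+ligand) − Tm(DNA).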

Series [10] in a line: Stabilization of c-myc promoter i-motif DNA Py33 (unknown origin) assessed as increase in slower migration band incubated overnight by silver staining based PAGE analysis. The method in brief: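 Py33 (3 µM) co-annealed with increasing ligand in 1× BPES pH 6.8 at 95 °C for 5 min, cooled, held at 4 °C overnight. Run on native 20% acrylamide in 1× TBE at 140 V for 5 h at 5 °C, then silver-stained.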

The target of series [11] is Quadruplex DNA. Nature of the series: Binding affinity to 5'-biotin labeled c-myc promoter G-quadruplex DNA Pu27 (unknown origin) by surface plasmon resonance method. Type of series: nucleic-acid assay. The method in brief: as §2
Series [12] is described as follows: Drug uptake in human SiHa cells. The format is ADME, cell-based.
Series [13] is described as follows: Stabilization of 5'-FAM/3'-TAMRA labeled c-myc promoter i-motif DNA FPy33T (unknown origin) assessed as change in melting temperature at 1 uM by FRET assay (reference value: 53.2 degreeC). The method in brief: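 FRET melting of dual FAM/TAMRA-labelled FPy33T annealed in 1× BPES (30 mM potassium phosphate, 1 mM EDTA, 100 mM KCl), pH 5.5. Final 0.2 µM DNA with or without ligand. Excitation 470 nm, emission 530 nm, read every 1 °C over 37–99 °C. ΔTm taken against DNA alone.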

Regarding `Cc1ccc2nc3ccc(C(=O)NCCCN(C)C)cc3c(NCCCNCCNCCCNc3c4cc(C)ccc4nc4ccc(C(=O)NCCCN(C)C)cc34)c2c1`, the result in series [1], in [3], in series [6], in series [7] and in [8] was Active. Also, the results for the ΔTm in [2], in series [9] and in series [13] were 2.8 °C, 17.1 °C and 24.3 °C, respectively. The Kd in series [4] worked out at 21700 nM; in [5], 1000 nM; in [11], 2700 nM. For the same molecule, in [10], the Activity entry is “Dose-dependent effect”. For the same molecule, the Drug uptake entry in series [12] is reported as “Not Active”.

A word on the ΔTm: it is the change in melting temperature against a reference sample. What is called Kd is the concentration at which binding is half-saturated.
